Data reported in ChEMBL document CHEMBL2406932, “Heteroaromatic and aniline derivatives of piperidines as potent ligands for vesicular acetylcholine transporter” (J Med Chem, 2013).

Experiments:
Blood [1] = experiment: Biodistribution in Sprague-Dawley rat blood at 350 uCi, iv after 5 mins; format: ADME, organism-based; conditions: in vivo
Heart [2] = experiment: Biodistribution in Sprague-Dawley rat heart at 350 uCi, iv after 5 mins; format: ADME, organism-based; conditions: in vivo
Lung [3] = experiment: Biodistribution in Sprague-Dawley rat lung at 350 uCi, iv after 5 mins; format: ADME, organism-based; conditions: in vivo
Liver [4] = experiment: Biodistribution in Sprague-Dawley rat liver at 350 uCi, iv after 5 mins; format: ADME, organism-based; conditions: in vivo
Muscle tissue [5] = experiment: Biodistribution in Sprague-Dawley rat muscle at 350 uCi, iv after 5 mins; format: ADME, organism-based; conditions: in vivo
Rattus norvegicus [6] = experiment: Biodistribution in Sprague-Dawley rat fat at 350 uCi, iv after 5 mins; format: ADME, organism-based, Adipose tissue; conditions: in vivo
Pancreas [7] = experiment: Biodistribution in Sprague-Dawley rat pancreas at 350 uCi, iv after 5 mins; format: ADME, organism-based; conditions: in vivo
Spleen [8] = experiment: Biodistribution in Sprague-Dawley rat spleen at 350 uCi, iv after 5 mins; format: ADME, organism-based; conditions: in vivo
Kidney [9] = experiment: Biodistribution in Sprague-Dawley rat kidney at 350 uCi, iv after 5 mins; format: ADME, organism-based; conditions: in vivo
Brain [10] = experiment: Biodistribution in Sprague-Dawley rat brain at 350 uCi, iv after 5 mins; format: ADME, organism-based; conditions: in vivo
Blood [11] = experiment: Biodistribution in Sprague-Dawley rat blood at 350 uCi, iv after 30 mins; format: ADME, organism-based; conditions: in vivo, 0.5 h
Heart [12] = experiment: Biodistribution in Sprague-Dawley rat heart at 350 uCi, iv after 30 mins; format: ADME, organism-based; conditions: in vivo, 0.5 h
Lung [13] = experiment: Biodistribution in Sprague-Dawley rat lung at 350 uCi, iv after 30 mins; format: ADME, organism-based; conditions: in vivo, 0.5 h
Muscle tissue [14] = experiment: Biodistribution in Sprague-Dawley rat muscle at 350 uCi, iv after 30 mins; format: ADME, organism-based; conditions: in vivo, 0.5 h
Rattus norvegicus [15] = experiment: Biodistribution in Sprague-Dawley rat fat at 350 uCi, iv after 30 mins; format: ADME, organism-based, Adipose tissue; conditions: in vivo, 0.5 h
Pancreas [16] = experiment: Biodistribution in Sprague-Dawley rat pancreas at 350 uCi, iv after 30 mins; format: ADME, organism-based; conditions: in vivo, 0.5 h
Spleen [17] = experiment: Biodistribution in Sprague-Dawley rat spleen at 350 uCi, iv after 30 mins; format: ADME, organism-based; conditions: in vivo, 0.5 h
Kidney [18] = experiment: Biodistribution in Sprague-Dawley rat kidney at 350 uCi, iv after 30 mins; format: ADME, organism-based; conditions: in vivo, 0.5 h
Brain [19] = experiment: (§1) Biodistribution in Sprague-Dawley rat brain at 350 uCi, iv after 30 mins; format: ADME, organism-based; conditions: in vivo, 0.5 h
Liver [20] = experiment: Biodistribution in Sprague-Dawley rat liver at 350 uCi, iv after 30 mins; format: ADME, organism-based; conditions: in vivo, 0.5 h
Blood [21] = experiment: Biodistribution in Sprague-Dawley rat blood at 350 uCi, iv after 30 mins in presence of cyclosporin A; format: ADME, organism-based; conditions: in vivo, 0.5 h
Heart [22] = experiment: Biodistribution in Sprague-Dawley rat heart at 350 uCi, iv after 30 mins in presence of cyclosporin A; format: ADME, organism-based; conditions: in vivo, 0.5 h
Lung [23] = experiment: Biodistribution in Sprague-Dawley rat lung at 350 uCi, iv after 30 mins in presence of cyclosporin A; format: ADME, organism-based; conditions: in vivo, 0.5 h
Liver [24] = experiment: Biodistribution in Sprague-Dawley rat liver at 350 uCi, iv after 30 mins in presence of cyclosporin A; format: ADME, organism-based; conditions: in vivo, 0.5 h
Muscle tissue [25] = experiment: Biodistribution in Sprague-Dawley rat muscle at 350 uCi, iv after 30 mins in presence of cyclosporin A; format: ADME, organism-based; conditions: in vivo, 0.5 h
Rattus norvegicus [26] = experiment: Biodistribution in Sprague-Dawley rat fat at 350 uCi, iv after 30 mins in the presence of cyclosporin A; format: ADME, organism-based, Adipose tissue; conditions: in vivo, 0.5 h
Pancreas [27] = experiment: Biodistribution in Sprague-Dawley rat pancreas at 350 uCi, iv after 30 mins in the presence of cyclosporin A; format: ADME, organism-based; conditions: in vivo, 0.5 h
Spleen [28] = experiment: Biodistribution in Sprague-Dawley rat spleen at 350 uCi, iv after 30 mins in the presence of cyclosporin A; format: ADME, organism-based; conditions: in vivo, 0.5 h
Kidney [29] = experiment: Biodistribution in Sprague-Dawley rat kidney at 350 uCi, iv after 30 mins in the presence of cyclosporin A; format: ADME, organism-based; conditions: in vivo, 0.5 h
Brain [30] = experiment: Biodistribution in Sprague-Dawley rat brain at 350 uCi, iv after 30 mins in the presence of cyclosporin A; format: ADME, organism-based; conditions: in vivo, 0.5 h
Cerebellum [31] = experiment: Biodistribution in Sprague-Dawley rat cerebellum at 350 uCi, iv after 30 mins; format: ADME, organism-based; conditions: in vivo, 0.5 h
Striatum [32] = experiment: Biodistribution in Sprague-Dawley rat striatum at 350 uCi, iv after 30 mins; format: ADME, organism-based; conditions: in vivo, 0.5 h
Rattus norvegicus [33] = experiment: Biodistribution in Sprague-Dawley rat brain stem at 350 uCi, iv after 30 mins; format: ADME, organism-based; conditions: in vivo, 0.5 h
Cortex [34] = experiment: Biodistribution in Sprague-Dawley rat cortex at 350 uCi, iv after 30 mins; format: ADME, organism-based; conditions: in vivo, 0.5 h
Thalamus [35] = experiment: Biodistribution in Sprague-Dawley rat thalamus at 350 uCi, iv after 30 mins; format: ADME, organism-based; conditions: in vivo, 0.5 h
Hippocampus [36] = experiment: Biodistribution in Sprague-Dawley rat hippocampus at 350 uCi, iv after 30 mins; format: ADME, organism-based; conditions: in vivo, 0.5 h
Brain [37] = experiment: as §1; format: ADME, organism-based; conditions: in vivo, 0.5 h; remark: listed apart in the source
Cerebellum [38] = experiment: Biodistribution in Sprague-Dawley rat cerebellum at 350 uCi, iv after 30 mins in presence of cyclosporin A; format: ADME, organism-based; conditions: in vivo, 0.5 h
Striatum [39] = experiment: Biodistribution in Sprague-Dawley rat striatum at 350 uCi, iv after 30 mins in presence of cyclosporin A; format: ADME, organism-based; conditions: in vivo, 0.5 h
Rattus norvegicus [40] = experiment: Biodistribution in Sprague-Dawley rat brain stem at 350 uCi, iv after 30 mins in presence of cyclosporin A; format: ADME, organism-based; conditions: in vivo, 0.5 h
Cortex [41] = experiment: Biodistribution in Sprague-Dawley rat cortex at 350 uCi, iv after 30 mins in presence of cyclosporin A; format: ADME, organism-based; conditions: in vivo, 0.5 h
Thalamus [42] = experiment: Biodistribution in Sprague-Dawley rat thalamus at 350 uCi, iv after 30 mins in presence of cyclosporin A; format: ADME, organism-based; conditions: in vivo, 0.5 h
Hippocampus [43] = experiment: Biodistribution in Sprague-Dawley rat hippocampus at 350 uCi, iv after 30 mins in presence of cyclosporin A; format: ADME, organism-based; conditions: in vivo, 0.5 h
Brain [44] = experiment: Biodistribution in Sprague-Dawley rat brain at 350 uCi, iv after 30 mins in presence of cyclosporin A; format: ADME, organism-based; conditions: in vivo, 0.5 h
[45] = Biodistribution in cynomolgus monkey striatum at 5 to 7 mCi, iv up to 100 mins by microPET analysis; format: ADME, organism-based, Macaca fascicularis; conditions: in vivo
In short: (§2)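 Male cynomolgus monkeys (4–6 kg) were fasted 12 h, induced with ketamine (10 mg/kg) and glycopyrrolate (0.13 mg/kg) i.m., intubated and kept on 0.75–2.0% isoflurane. After attenuation-correction transmission scans, 5–7 mCi of tracer was given via venous catheter and a 100 min dynamic microPET scan was acquired. MRI-coregistered regions of interest yielded time-activity curves; n = 3.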

[46] = Biodistribution in cynomolgus monkey striatum at 5 to 7 mCi, iv after 10 mins by microPET analysis; format: ADME, organism-based, Macaca fascicularis; conditions: in vivo; in short: as §2
Brain [47] = experiment: Ratio of drug uptake in Sprague-Dawley rat brain in absence of cyclosporin A to drug uptake in Sprague-Dawley rat brain in presence of cyclosporin A; format: ADME, tissue-based; conditions: in vivo
In short: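 Cyclosporine A (Sandimmune diluted 1:1 with saline) was given i.v. at 25 mg/kg 30 min before the radioligand. Rats were euthanized 30 min after tracer injection. Groups were compared with controls by Student t test (n=4).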

[48] = target: Sigma non-opioid intracellular receptor 1 (Cavia porcellus, UniProt Q60492); experiment: Displacement of (+)- [3H]pentazocine from sigma 1 receptor expressed in guinea pig brain membrane homogenates by scintillation counting analysis; format: cell membranes
[49] = target: T1, Vesicular acetylcholine transporter (Homo sapiens, UniProt Q16572); experiment: Displacement of (-)-[3H]vesamicol from human VAChT expressed in rat PC12 cell membrane after 20 hrs; format: cell membranes, PC-12
T1 sequence (Q16572 whole entry): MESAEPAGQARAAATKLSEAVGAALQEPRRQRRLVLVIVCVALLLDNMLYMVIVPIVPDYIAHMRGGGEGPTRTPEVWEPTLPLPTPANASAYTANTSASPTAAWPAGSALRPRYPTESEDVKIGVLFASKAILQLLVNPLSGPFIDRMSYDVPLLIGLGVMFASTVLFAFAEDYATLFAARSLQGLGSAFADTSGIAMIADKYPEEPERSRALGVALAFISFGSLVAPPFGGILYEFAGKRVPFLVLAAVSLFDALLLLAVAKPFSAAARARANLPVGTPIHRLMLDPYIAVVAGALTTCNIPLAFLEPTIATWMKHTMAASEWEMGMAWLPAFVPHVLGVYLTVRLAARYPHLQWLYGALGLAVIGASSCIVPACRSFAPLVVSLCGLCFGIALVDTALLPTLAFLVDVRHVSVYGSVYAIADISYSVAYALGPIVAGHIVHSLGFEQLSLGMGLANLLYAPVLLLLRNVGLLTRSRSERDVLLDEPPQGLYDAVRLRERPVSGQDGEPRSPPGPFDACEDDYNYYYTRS

[50] = Displacement of [3H]DTG from sigma 2 receptor in rat liver membrane homogenates after 120 mins by scintillation counting analysis; format: cell membranes
In short: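 Rat liver membrane homogenate (~300 µg protein) with ~5 nM [3H]DTG plus 1 µM (+)-pentazocine to block sigma-1 sites, 120 min at room temperature, pH 7.4 Tris buffer. Nonspecific binding taken with 10 µM haloperidol. Filtration and scintillation counting.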

Macaca fascicularis = experiment: Ratio of drug level in cynomolgus monkey […] at 5 to 7 mCi, iv after 70 mins; conditions: in vivo

Sigma non-opioid intracellular receptor 1, sequence (Q60492 whole entry): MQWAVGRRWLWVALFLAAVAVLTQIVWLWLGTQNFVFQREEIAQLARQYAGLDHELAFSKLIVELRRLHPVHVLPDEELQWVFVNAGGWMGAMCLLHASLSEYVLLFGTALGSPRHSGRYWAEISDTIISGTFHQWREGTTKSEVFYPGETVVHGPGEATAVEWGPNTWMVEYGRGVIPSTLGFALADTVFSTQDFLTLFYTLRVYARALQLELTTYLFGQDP

[11CH3]Nc1ccc(C(=O)C2CCN([C@H]3Cc4ccccc4C[C@@H]3O)CC2)cc1
Drug uptake (Blood [1]): 0.34 % ID/g | Drug uptake (Heart [2]): 0.49 % ID/g | Drug uptake (Lung [3]): 1.77 % ID/g | Drug uptake (Liver [4]): 3.45 % ID/g | Drug uptake (Muscle tissue [5]): 0.22 % ID/g | Drug uptake (Rattus norvegicus [6]): 0.18 % ID/g | Drug uptake (Pancreas [7]): 0.89 % ID/g | Drug uptake (Spleen [8]): 1.19 % ID/g | Drug uptake (Kidney [9]): 1.47 % ID/g | Drug uptake (Brain [10]): 0.57 % ID/g | Drug uptake (Blood [11]): Active | Drug uptake (Heart [12]): Active | Drug uptake (Lung [13]): Active | Drug uptake (Muscle tissue [14]): Active | Drug uptake (Rattus norvegicus [15]): Active | Drug uptake (Pancreas [16]): Active | Drug uptake (Spleen [17]): Active | Drug uptake (Kidney [18]): Active | Drug uptake (Brain [19]): Active | Drug uptake (Liver [20]): 2.44 % ID/g | Drug uptake (Blood [21]): Active | Drug uptake (Heart [22]): Active | Drug uptake (Lung [23]): Active | Drug uptake (Liver [24]): Active | Drug uptake (Muscle tissue [25]): Active | Drug uptake (Rattus norvegicus [26]): Active | Drug uptake (Pancreas [27]): Active | Drug uptake (Spleen [28]): Active | Drug uptake (Kidney [29]): 1.21 % ID/g | Drug uptake (Brain [30]): Active | Drug uptake (Cerebellum [31]): 0.157 % ID/g | Drug uptake (Striatum [32]): 0.593 % ID/g | Drug uptake (Rattus norvegicus [33]): 0.245 % ID/g | Drug uptake (Cortex [34]): 0.262 % ID/g | Drug uptake (Thalamus [35]): 0.293 % ID/g | Drug uptake (Hippocampus [36]): 0.265 % ID/g | Drug uptake (Brain [37]): 0.272 % ID/g | Drug uptake (Cerebellum [38]): 0.404 % ID/g | Drug uptake (Striatum [39]): 1.02 % ID/g | Drug uptake (Rattus norvegicus [40]): 0.577 % ID/g | Drug uptake (Cortex [41]): 0.637 % ID/g | Drug uptake (Thalamus [42]): 0.6 % ID/g | Drug uptake (Hippocampus [43]): 0.562 % ID/g | Drug uptake (Brain [44]): 0.596 % ID/g | Drug uptake [45]: Active | Drug uptake [46]: Active | Ratio (Brain [47]): 2.2 | Ki [48]: 992 nM | Ki [49]: 0.78 nM | Ki [50]: 11400 nM | Ratio (Macaca fascicularis): > 2.5
